Assay results: ChEMBL document CHEMBL4033620, “Design, synthesis and biological evaluation of quinoline derivatives as HDAC class I inhibitors” (Eur J Med Chem, 2017)

Assays:
[1] = biological target: Histone deacetylase (HDAC1 and HDAC2) (Homo sapiens, UniProt Q13547+Q92769); assay: Inhibition of HDAC1/2 in human HeLa cell nuclear extract using COLOR DE LYS as substrate pretreated for 5 mins followed by substrate addition measured after 30 mins by UV-absorption method; assay type: cell-based
MOLT-4 = assay: Antiproliferative activity against human MOLT4 cells after 48 hrs by MTT assay; assay type: functional, cell-based; conditions: MOLT-4, 48 h
PC-3 = assay: Antiproliferative activity against human PC3 cells after 48 hrs by MTT assay; assay type: functional, cell-based; conditions: PC-3, 48 h
Outline: (§1)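 Cells grown in RPMI1640 with 10% FBS at 37°C, 5% CO2. Seeded at 4000–5000 cells/well for 8 h, then exposed to a range of compound concentrations for 48 h. 0.5% MTT solution added for 4 h, formazan dissolved in DMSO, absorbance read at 570 nm. IC50 derived from inhibition ratios, given as mean ± standard deviation of two or three separate determinations.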

HeLa = assay: Antiproliferative activity against human HeLa cells after 48 hrs by MTT assay; assay type: functional, cell-based; outline: as §1
HEL = assay: Antiproliferative activity against human HEL cells after 48 hrs by MTT assay; assay type: functional, cell-based
K562 = assay: Antiproliferative activity against human K562 cells after 48 hrs by MTT assay; assay type: functional, cell-based; conditions: K562, 48 h

Row | IC50 [1] | Compound | further results
1 | 0.56 µM | COc1ccc2nc(CN(C(=O)Cc3ccc(/C=C/C(=O)NO)cc3)c3ccccc3)ccc2c1 | –
2 | 0.305 µM | O=C(/C=C/c1ccc(CNCc2ccc3cc(Cl)ccc3n2)cc1)NO | IC50 (MOLT-4): 0.25 µM; IC50 (PC-3): 4.35 µM; IC50 (HeLa): 3.03 µM; IC50 (HEL): 0.22 µM; IC50 (K562): 0.72 µM
3 | > 1 µM | O=C(NO)c1ccc(CNCc2ccc3cccc(Cl)c3n2)cc1 | –
4 | > 1 µM | O=C(/C=C/c1ccc(CN(Cc2ccccc2)Cc2ccc3cc(Cl)ccc3n2)cc1)NO | –
5 | > 1 µM | O=C(/C=C/c1ccc(CC(=O)N(Cc2ccc3cc(Br)ccc3n2)c2ccccc2)cc1)NO | –
6 | > 1 µM | CCCCCCN(Cc1ccc(/C=C/C(=O)NO)cc1)Cc1ccc2cc(Br)ccc2n1 | –
7 | 0.375 µM | O=C(/C=C/c1ccc(CNCc2ccc3cc(Br)ccc3n2)cc1)NO | –
8 | > 1 µM | O=C(/C=C/c1ccc(CN(Cc2ccccc2)Cc2ccc3ccccc3n2)cc1)NO | –
9 | > 1 µM | O=C(/C=C/c1ccc(CN(Cc2ccccc2)Cc2ccc3cc(Br)ccc3n2)cc1)NO | –
10 | > 1 µM | O=C(/C=C/c1ccc(C(=O)N(Cc2ccc3cc(Br)ccc3n2)c2ccccc2)cc1)NO | –
11 | 0.559 µM | O=C(/C=C/c1cccc(CNCc2ccc3cc(Br)ccc3n2)c1)NO | –
12 | > 1 µM | O=C(/C=C/c1ccc(C(=O)N(Cc2ccc3ccccc3n2)c2ccccc2)cc1)NO | –
13 | 0.72 µM | O=C(/C=C/c1ccc(CC(=O)N(Cc2ccc3ccccc3n2)c2ccccc2)cc1)NO | –
14 | > 1 µM | CCCCCCN(Cc1cccc(/C=C/C(=O)NO)c1)Cc1ccc2cc(Br)ccc2n1 | –
